In the library only some 3.5% were active in any assay of this set; here they are far more common.
RGS4 block – human RGS4 inhibition; P49798; HEK293 M3R/RGS4 inducible, Fluo-4 calcium flux; hits give high values; triggered by carbachol at its EC20; B-score at 10 µM; 310,000 tested, 0.45% active; AID 463165;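 active = B-score, a plate-corrected calcium signal, over three deviations above library mean, with baseline fluorescence within five deviations of library mean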;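 note: RGS4 expression induced by doxycycline in cells with stable M3 receptor; B-score is computed from the integrated fluorescence ratio over baseline after carbachol; higher B-score means a larger calcium signal and so more RGS4 inhibition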
Target sequence (P49798 whole entry, looked up): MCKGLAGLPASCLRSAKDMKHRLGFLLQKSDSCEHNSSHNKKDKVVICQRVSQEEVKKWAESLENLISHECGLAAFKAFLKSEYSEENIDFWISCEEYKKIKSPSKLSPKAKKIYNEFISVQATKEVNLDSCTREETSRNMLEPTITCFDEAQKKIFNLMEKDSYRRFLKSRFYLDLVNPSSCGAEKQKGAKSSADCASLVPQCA
MrgX1 antagonist – blocks BAM8-22 activation of human MrgX1 receptor. 310,000 tested, 1.3% active. Q96LB2. B-score at 10 µM. MRGX1-HEK293 calcium flux, Fluo-4, BAM8-22 antagonism; hits give low values;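 active = calcium-response B-score plate-corrected more than 3 library SD below zero, starting fluorescence within 5 deviations, no agonist response on first addition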;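 note: peak minus trough fluorescence over baseline after final BAM8-22 challenge near maximal dose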
Target sequence (Q96LB2 whole entry, looked up): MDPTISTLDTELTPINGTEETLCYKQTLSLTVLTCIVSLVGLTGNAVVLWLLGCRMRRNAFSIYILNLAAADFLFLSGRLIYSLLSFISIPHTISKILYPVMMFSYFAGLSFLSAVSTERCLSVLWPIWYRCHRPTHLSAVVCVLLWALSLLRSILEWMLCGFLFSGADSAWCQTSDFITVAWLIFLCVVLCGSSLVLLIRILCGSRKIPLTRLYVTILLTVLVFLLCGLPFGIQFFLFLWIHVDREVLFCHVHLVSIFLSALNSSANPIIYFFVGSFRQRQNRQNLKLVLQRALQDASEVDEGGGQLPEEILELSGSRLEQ
MrgX1 PAM – allosterically activates human MrgX1 receptor signaling; Q96LB2; MrgX1-HEK293, Fluo-4 calcium flux, FDSS; hits give high values; B-score at 10 µM; 310,000 tested, 0.63% active;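 active = plate-corrected calcium response at least 3 library SD above typical, normal starting fluorescence, not activating the receptor alone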;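 note: compound read alongside a low EC10 to EC30 dose of BAM8-22 agonist; peak minus trough fluorescence over baseline measured at the second addition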
MrgX1 agonist – human MrgX1 receptor agonism, primary screen; MrgX1-HEK293 cells, Fluo-4 calcium fluorescence, agonist mode; hits give high values; 310,000 tested, 0.44% active; B-score at 10 µM;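 active = calcium response B-score plate-corrected fluorescence ratio at least 3 library SD, with starting fluorescence B-score inside 5 SD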
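Test system: Stable human MrgX1 HEK293 cell line | Schedule: Overnight plating before 1 h dye loading | Read-out basis: Baseline-normalised fluorescence change ratio, B-scored | Detection: Kinetic calcium dye fluorescence, Fluo-4 NW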
RGS4 pot – potentiators or activators of RGS4 | AID 463111 | HEK293 M3R/inducible RGS4, carbachol calcium flux Fluo4; hits give low values | B-score at 10 µM | 310,000 tested, 0.92% active;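 active = B-score of the integrated calcium signal more than 4 SD below the library mean, with starting fluorescence not abnormally high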;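 note: negative B-score means reduced calcium response which marks RGS4 activation or potentiation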
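Assay system: Inducible-RGS4 HEK293 cells carrying M3 receptor | Schedule: Compound preincubation 20 min at room temperature before agonist | Signal: Kinetic calcium fluorescence imaging with Fluo4-AM dye, 2 µM | Read-out basis: B score from integrated fluorescence ratio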
RGS4 act valid – RGS4 activation, validation assay; shares compounds with RGS4 pot; HEK293 M3R/RGS4 inducible, carbachol calcium flux Fluo4; inhibition, % at 10 µM; 1,100 tested, 89% active; AID 602282;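 active = inhibition above 3 SD of the buffer control wells, cut at about 41% in these data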;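 note: signal is the integrated peak-minus-minimum Fluo4 fluorescence over baseline ratio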
RGS4 act ctr – RGS4 activator counter-screen hit in non-induced cells | inhibition, % at 10 µM | 1,100 tested, 82% active | HEK293 M3R non-induced RGS4, Fluo4 calcium flux; after carbachol challenge at its EC90 | shares compounds with RGS4 pot;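 active = inhibition exceeding 3 SD of buffer-only control wells, cut at about 26% in these data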;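 note: percent drop in integrated peak-minus-baseline over baseline Fluo4 ratio after carbachol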
* = called active by the depositor; i = inactive; . = no result given.

SMILES	RGS4 block	MrgX1 antagonist	MrgX1 PAM	MrgX1 agonist	RGS4 pot	RGS4 act valid	RGS4 act ctr
CC1(C)CC(=O)C2=C(C1)OC(N)=C(C#N)C2c1ccoc1 (stereo not drawn)	i	i	i	i	i	.	.
CC(=O)N(C)c1ccc(NC(=O)Nc2ccc(C)cc2)cc1	i	i	i	i	i	.	.
CN(CC(=O)Nc1cccc(F)c1)CC(=O)Nc1cccc(S(=O)(=O)N2CCCCCC2)c1	i	i	i	i	-7.66*	62.5*	32.8*
Oc1ccc(/C=N/n2c(COc3ccccc3)n[nH]c2=S)c(O)c1	i	i	i	i	i	.	.
CCOC(=O)c1ccc(CNCc2ccccc2)cc1	i	i	i	i	-12*	87.0*	28.8*
Cc1ccc(OS(=O)(=O)c2c(C)nn(C)c2Cl)c(C)c1	i	i	i	i	-9.9*	90.5*	93.3*
COc1cccc(N2CCN(C(=O)CSc3ccc(F)cc3)CC2)c1	i	i	i	i	i	.	.
O=C(CN1CCN(C/C=C/c2ccccc2)CC1)NCc1ccccc1	i	i	i	i	i	.	.
CNC(=O)C1CC(=O)N(Cc2ccc3c(c2)OCO3)C(=Nc2ccc(OC)cc2)S1 (stereo not drawn)	i	i	i	i	-10.5*	0.0	0.0
Cc1ccc(C)c(S(=O)(=O)N2CCCC2CNC(=O)C(=O)NCCc2ccccc2)c1 (stereo not drawn)	i	i	i	i	-10*	79.5*	30.8*
COc1ccc(CCNC(=O)C(=O)NCC2CCCN2S(=O)(=O)c2cc(C)ccc2C)cc1 (stereo not drawn)	i	i	i	i	-9.52*	74.5*	26.3*
CCN(CC)CCNC(=O)c1ccc2c(=O)n(C3CCCC3)c(=S)[nH]c2c1	i	i	i	i	-8.4*	92.0*	73.3*
COc1ccc(CCC(C)N2CCC(Oc3ccc(C(=O)N4CCCC4)cc3)CC2)cc1 (stereo not drawn)	i	i	i	i	-7.63*	83.5*	43.8*
Cc1cc(C)n(C(=O)c2cc3c(s2)CCCC3)n1	i	i	i	i	i	.	.
Cc1ccc(Cn2nc(C)c(NC(=O)C3(C)CC3(Br)Br)c2C)cc1 (stereo not drawn)	i	i	i	i	i	.	.
Cc1nc(-c2noc(-c3ccccc3Cl)n2)c(C(F)(F)F)o1	i	i	i	i	-8.64*	0.0	0.0
CCn1c(=O)c2c(nc3n2CCCN3CCc2ccc(OC)c(OC)c2)n(C)c1=O	i	i	i	i	i	.	.
COc1ccc(/C=N/n2c(-c3ccc(C)cc3)n[nH]c2=S)cc1OC	i	i	i	i	i	.	.
CC(C)N(C(=O)CSc1nnc(-c2ccc3c(c2)OCO3)n1C)C(C)C	i	i	i	i	i	.	.
COc1ccc2c(c1)cc1n2CCN2CCCN=C12	i	i	i	i	i	.	.
Cc1nn(C(C)C)c(C)c1CN1CCCC(C(=O)c2cccc(OC(C)C)c2)C1 (stereo not drawn)	i	i	i	i	-8.39*	70.5*	83.8*
COc1ccc(C(=O)c2c[nH]c(C(=O)N=CN(C)C)c2)cc1	i	i	i	i	i	.	.
CCOC(=O)c1sc(=S)n(-c2ccccc2)c1N	i	i	i	i	i	.	.
CCOC(=O)C1(CC2CC2)CCN(Cc2ccc(C(=O)OC)cc2)CC1	i	i	i	i	-8.73*	93.0*	48.8*
Cc1nc(SCC(=O)N2CCN(c3ccccc3)CC2)c2oc3ccccc3c2n1	i	i	i	i	-9.3*	80.0*	0.0
SMILES	RGS4 block	MrgX1 antagonist	MrgX1 PAM	MrgX1 agonist	RGS4 pot	RGS4 act valid	RGS4 act ctr
Cc1ccc(C(=O)N2CCN(C3c4cccc5cccc(c45)C3NS(=O)(=O)c3ccccc3)CC2)cc1 (stereo not drawn)	i	i	i	i	i	.	.
CC(C)(C)S(=O)(=O)c1ccsc1C(=O)O	i	i	i	i	-15.9*	0.0	0.0
NCCc1nc(-c2ccccc2)cs1	i	i	i	i	i	.	.
Cc1ccc(Nc2cc(C)c3c(O)cccc3n2)cc1C	i	i	i	i	i	.	.
Cc1cccc(Nc2nc(NCc3ccco3)nc(N)c2[N+](=O)[O-])c1	i	i	i	i	i	.	.
COc1cccc(CNC(=O)CCC2CCCN(c3cc(C)nc(N4CCCC4)n3)C2)c1 (stereo not drawn)	i	i	i	i	-11.7*	92.5*	93.8*
CCn1cc(CN2CCC(n3nccc3NC(=O)c3ccc(OC)cc3)CC2)cn1	i	i	i	i	-7.72*	66.0*	83.8*
COC(=O)CCc1c(C)c(C(=O)c2cc(F)c(F)c(F)c2F)c2ccccn12	i	i	i	i	i	.	.
Cc1cc2c(cc1C)NC(c1c(C)n(C)n(-c3ccccc3)c1=O)C1=C(CC(C)(C)CC1=O)N2 (stereo not drawn)	i	i	i	i	-10.9*	71.0*	62.3*
Cc1ccc(S(=O)(=O)/N=c2\sccn2C)cc1	i	i	i	i	i	.	.
O=C(O)c1ccccc1NS(=O)(=O)c1ccc(NNC(=S)Nc2ccc(OC(F)F)cc2)c([N+](=O)[O-])c1	i	.	.	.	-11.7*	0.0	0.0
CCc1nc2ccccc2c(C(=O)OCC(=O)Nc2cccc(S(=O)(=O)NC3=NCCCCC3)c2)c1C	i	i	i	i	-7.71*	63.5*	0.0
N#CCCNS(=O)(=O)c1ccc(C(=O)OCCCOC(=O)c2ccc(S(=O)(=O)NCCC#N)cc2)cc1	i	i	i	i	i	.	.
CC(C)CC1CCCCC1OC(=O)CN1CCCCC1 (stereo not drawn)	i	i	i	i	-8.48*	85.5*	37.3*
Cc1ccc(N2C(=O)CSC2c2c(F)cccc2Cl)cc1 (stereo not drawn)	i	i	i	i	-10.4*	93.0*	91.8*
COC(=O)c1[nH]c2ccccc2c1NC(=O)CN1CCCCCC1	i	i	i	i	i	.	.
CC1(C(O)(C#CC[N+]2(C)CCCCC2)c2ccccc2)CCCC1 (stereo not drawn)	i	i	i	i	-15.5*	91.5*	94.8*

Screening data from PubChem BioAssay.
